Values after ≈ are worked out from the molar mass of the structure shown.
Key:
Assay type in all cases: functional
[1] = tested on: Staphylococcus aureus; assay: Antibacterial activity against Staphylococcus aureus IAM1011
How it was run: (§1)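 Broth microdilution MIC. Bacteria grown 16 h on BHI agar, suspended in MH broth at about (3-6) × 10^6 cfu/mL. Test materials applied at 20–100 mg/mL (as stated, before dilution), serially 2-fold diluted, then mixed with the bacterial suspension. Incubated 24 h at 37°C before MIC read-out. Positive controls: ampicillin for S. aureus and E. coli, penicillin G for P. aeruginosa.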

[2] = tested on: Escherichia coli; assay: Antibacterial activity against Escherichia coli IAM1257; how it was run: as §1
[3] = tested on: Pseudomonas aeruginosa; assay: Antibacterial activity against Pseudomonas aeruginosa IAM1058; how it was run: as §1
[4] = tested on: Candida albicans; assay: Antifungal activity against Candida albicans IAM1099
[5] = tested on: Botrytis cinerea; assay: Antifungal activity against Botrytis cinerea IAM1069

Row | Compound | MIC [1] | MIC [2] | MIC [3] | MIC [4] | MIC [5] | Activity [5]
1 | O=c1oc2cc(O)ccc2c(O)c1-c1ccc(O[C@@H]2O[C@H](CO)[C@@H](O)[C@H](O)[C@H]2O)cc1O | 128 µg/mL (≈ 285 µM) | 128 µg/mL (≈ 285 µM) | 256 µg/mL (≈ 571 µM) | 512 µg/mL (≈ 1140 µM) | 1020 µg/mL (≈ 2280 µM) | 
2 | CC1(C)S[C@@H]2[C@H](NC(=O)[C@H](N)c3ccccc3)C(=O)N2[C@H]1C(=O)O [AMPICILLIN] | < 0.5 µg/mL | 1 µg/mL (≈ 2.86 µM) |  |  |  | 
3 | O=c1oc2cc(O)ccc2c(O)c1-c1ccc(O)cc1O [ASPHODELIN A] | 16 µg/mL (≈ 55.9 µM) | 4 µg/mL (≈ 14 µM) | 8 µg/mL (≈ 27.9 µM) | 64 µg/mL (≈ 224 µM) | 128 µg/mL (≈ 447 µM) | 
4 | CC1(C)S[C@@H]2[C@H](NC(=O)Cc3ccccc3)C(=O)N2[C@H]1C(=O)O [PENICILLIN G] |  |  | 1 µg/mL (≈ 2.99 µM) |  |  | 
5 | NYSTATIN |  |  |  | < 0.5 µg/mL |  | < 0.5 µg/mL
